Measured values as given in ChEMBL document CHEMBL5303300, “EUbOPEN Chemogenomics Library - Multiplex” (2023).
Values joined by “and” are separate entries in the source; they are usually repeats but may differ in a detail not shown here. Equal entries are not always repeated.

Test system: HEK-293T
Assay: Multiplex assay against HEK293T
Type: toxicity, cell-based
Details: human, number of replicates 2
In short: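 With compound added, live cells were imaged on a CQ1 microscope at 37°C and 5% CO2; staining with Hoechst33342, BioTracker Green Microtubule Cytoskeleton Dye, MitoTracker Red and Annexin V Alexa Fluor 680 had been done at seeding. The CellPathfinder machine-learning gating scheme split cells into Hoechst high-intensity objects or normal cells, normal cells into healthy, pyknosed or fragmented nuclei, and pyknosed cells into mitotic or apoptotic. The tubulin, mitochondrial-mass and membrane-permeability phenotypes are per cents of healthy-nucleus cells.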

[1] = 12 h, 1 µM, compound concentration 1 uM
[2] = 12 h, 10 µM, compound concentration 10 uM
[3] = 24 h, 1 µM, compound concentration 1 uM
[4] = 24 h, 10 µM, compound concentration 10 uM
[5] = 48 h, 1 µM, compound concentration 1 uM
[6] = 48 h, 10 µM, compound concentration 10 uM

In the case of `COc1ccc(F)c(F)c1C(=O)c1cnc(NC2CCN(S(C)(=O)=O)CC2)nc1N` [RG-547], the “Population Apoptotic (%)” value [1] is reported as 71% and 70%, the “Population Fragmented Nuclei (%)” value [1] is reported as 1% and 3% and the “Population Healthy Nuclei (%)” value [1] is reported as 86% and 87%. For the same compound, the “Population Hoechst High Intensity Objects (%)” value [1] was 8%, the “Population Membrane Permeable-Phenotype (%)” value [1] was 4% and the “Population Mitochondria Different-Phenotype (%)” value [1] was 21% and 18%. The “Population Mitotic Cells (%)” value [1] was 28% and 29%, the “Population Normal (%)” value [1] was 91% and the “Population Pyknosed Nuclei (%)” value [1] was 11% and 8%. The “Population Tubulin-Different-Phenotype (%)” value [1] was 57% and 48%, the “Total Cell Count” value [1] was 469 and 554 and the “Population Apoptotic (%)” value [2] was 62% and 82%. The “Population Fragmented Nuclei (%)” value [2] was 3% and 4%, the “Population Healthy Nuclei (%)” value [2] was 91% and 86% and the “Population Hoechst High Intensity Objects (%)” value [2] was 8% and 11%. For the same compound, the “Population Membrane Permeable-Phenotype (%)” value [2] was 2% and 1%, the “Population Mitochondria Different-Phenotype (%)” value [2] was 24% and 33% and the “Population Mitotic Cells (%)” value [2] was 37% and 17%. The “Population Normal (%)” value [2] was 91% and 88%, the “Population Pyknosed Nuclei (%)” value [2] was 5% and 8% and the “Population Tubulin-Different-Phenotype (%)” value [2] was 59% and 65%. The “Total Cell Count” value [2] was 491 and 448, the “Population Apoptotic (%)” value [3] was 86% and 67% and the “Population Fragmented Nuclei (%)” value [3] was 3% and 5%. For the same compound, the “Population Healthy Nuclei (%)” value [3] was 90% and 87%, the “Population Hoechst High Intensity Objects (%)” value [3] was 5% and 7% and the “Population Membrane Permeable-Phenotype (%)” value [3] was 5% and 3%. For the same compound, the “Population Mitochondria Different-Phenotype (%)” value [3] was 8% and 9%, the “Population Mitotic Cells (%)” value [3] was 13% and 32% and the “Population Normal (%)” value [3] was 94% and 92%. The “Population Pyknosed Nuclei (%)” value [3] was 5% and 7%, the “Population Tubulin-Different-Phenotype (%)” value [3] was 33% and 37% and the “Total Cell Count” value [3] was 670 and 592. The “Population Apoptotic (%)” value [4] was 63% and 66%, the “Population Fragmented Nuclei (%)” value [4] was 4% and 2% and the “Population Healthy Nuclei (%)” value [4] was 89% and 87%. For the same compound, the “Population Hoechst High Intensity Objects (%)” value [4] was 9% and 15%, the “Population Membrane Permeable-Phenotype (%)” value [4] was 0% and the “Population Mitochondria Different-Phenotype (%)” value [4] was 42% and 37%. The “Population Mitotic Cells (%)” value [4] was 36% and 33%, the “Population Normal (%)” value [4] was 90% and 84% and the “Population Pyknosed Nuclei (%)” value [4] was 6% and 9%. For the same compound, the “Population Tubulin-Different-Phenotype (%)” value [4] was 63% and 61%, the “Total Cell Count” value [4] was 395 and 403 and the “Population Apoptotic (%)” value [5] was 61% and 72%. The “Population Fragmented Nuclei (%)” value [5] was 11%, the “Population Healthy Nuclei (%)” value [5] was 86% and the “Population Hoechst High Intensity Objects (%)” value [5] was 5%. The “Population Membrane Permeable-Phenotype (%)” value [5] was 1% and 2%, the “Population Mitochondria Different-Phenotype (%)” value [5] was 2% and 4% and the “Population Mitotic Cells (%)” value [5] was 38% and 27%. The “Population Normal (%)” value [5] was 94%, the “Population Pyknosed Nuclei (%)” value [5] was 1% and the “Population Tubulin-Different-Phenotype (%)” value [5] was 24% and 25%. For the same compound, the “Total Cell Count” value [5] was 841 and 644, the “Population Apoptotic (%)” value [6] was 73% and 80% and the “Population Fragmented Nuclei (%)” value [6] was 5%. For the same compound, the “Population Healthy Nuclei (%)” value [6] was 89% and 84%, the “Population Hoechst High Intensity Objects (%)” value [6] was 17% and 13% and the “Population Membrane Permeable-Phenotype (%)” value [6] was 0%. For the same compound, the “Population Mitochondria Different-Phenotype (%)” value [6] was 50% and 55%, the “Population Mitotic Cells (%)” value [6] was 26% and 20% and the “Population Normal (%)” value [6] was 82% and 86%. For the same compound, the “Population Pyknosed Nuclei (%)” value [6] was 5% and 10%, the “Population Tubulin-Different-Phenotype (%)” value [6] was 67% and 65% and the “Total Cell Count” value [6] was 329 and 336.

In the case of `CN1CCc2cc(Nc3ncc(C(F)(F)F)c(NCc4cc[nH]n4)n3)ccc2C1`, the “Population Apoptotic (%)” value [1] is reported as 85% and 72%, the “Population Fragmented Nuclei (%)” value [1] is reported as 4% and 3% and the “Population Healthy Nuclei (%)” value [1] is reported as 77% and 78%. For the same compound, the “Population Hoechst High Intensity Objects (%)” value [1] was 14% and 11%, the “Population Membrane Permeable-Phenotype (%)” value [1] was 1% and the “Population Mitochondria Different-Phenotype (%)” value [1] was 41% and 47%. For the same compound, the “Population Mitotic Cells (%)” value [1] was 14% and 27%, the “Population Normal (%)” value [1] was 85% and 88% and the “Population Pyknosed Nuclei (%)” value [1] was 17%. The “Population Tubulin-Different-Phenotype (%)” value [1] was 35% and 44%, the “Total Cell Count” value [1] was 280 and 291 and the “Population Apoptotic (%)” value [2] was 64% and 85%. For the same compound, the “Population Fragmented Nuclei (%)” value [2] was 5%, the “Population Healthy Nuclei (%)” value [2] was 89% and the “Population Hoechst High Intensity Objects (%)” value [2] was 10% and 13%. The “Population Membrane Permeable-Phenotype (%)” value [2] was 0%, the “Population Mitochondria Different-Phenotype (%)” value [2] was 38% and 43% and the “Population Mitotic Cells (%)” value [2] was 35% and 14%. The “Population Normal (%)” value [2] was 89% and 86%, the “Population Pyknosed Nuclei (%)” value [2] was 5% and the “Population Tubulin-Different-Phenotype (%)” value [2] was 66% and 70%. The “Total Cell Count” value [2] was 377 and 312, the “Population Apoptotic (%)” value [3] was 83% and 72% and the “Population Fragmented Nuclei (%)” value [3] was 4% and 5%. The “Population Healthy Nuclei (%)” value [3] was 81% and 73%, the “Population Hoechst High Intensity Objects (%)” value [3] was 20% and 13% and the “Population Membrane Permeable-Phenotype (%)” value [3] was 0%. The “Population Mitochondria Different-Phenotype (%)” value [3] was 37% and 43%, the “Population Mitotic Cells (%)” value [3] was 16% and 27% and the “Population Normal (%)” value [3] was 79% and 86%. The “Population Pyknosed Nuclei (%)” value [3] was 14% and 20%, the “Population Tubulin-Different-Phenotype (%)” value [3] was 38% and 42% and the “Total Cell Count” value [3] was 267 and 261. For the same compound, the “Population Apoptotic (%)” value [4] was 63% and 80%, the “Population Fragmented Nuclei (%)” value [4] was 5% and 4% and the “Population Healthy Nuclei (%)” value [4] was 87%. For the same compound, the “Population Hoechst High Intensity Objects (%)” value [4] was 11% and 13%, the “Population Membrane Permeable-Phenotype (%)” value [4] was 1% and 0% and the “Population Mitochondria Different-Phenotype (%)” value [4] was 58% and 60%. The “Population Mitotic Cells (%)” value [4] was 36% and 20%, the “Population Normal (%)” value [4] was 88% and 86% and the “Population Pyknosed Nuclei (%)” value [4] was 7% and 8%. For the same compound, the “Population Tubulin-Different-Phenotype (%)” value [4] was 73% and 71%, the “Total Cell Count” value [4] was 315 and 284 and the “Population Apoptotic (%)” value [5] was 80% and 72%. For the same compound, the “Population Fragmented Nuclei (%)” value [5] was 7% and 5%, the “Population Healthy Nuclei (%)” value [5] was 79% and the “Population Hoechst High Intensity Objects (%)” value [5] was 16% and 14%. The “Population Membrane Permeable-Phenotype (%)” value [5] was 1%, the “Population Mitochondria Different-Phenotype (%)” value [5] was 40% and 36% and the “Population Mitotic Cells (%)” value [5] was 19% and 27%. For the same compound, the “Population Normal (%)” value [5] was 83% and 85%, the “Population Pyknosed Nuclei (%)” value [5] was 13% and 15% and the “Population Tubulin-Different-Phenotype (%)” value [5] was 36%. For the same compound, the “Total Cell Count” value [5] was 285 and 307, the “Population Apoptotic (%)” value [6] was 46% and 75% and the “Population Fragmented Nuclei (%)” value [6] was 3% and 4%. The “Population Healthy Nuclei (%)” value [6] was 84% and 82%, the “Population Hoechst High Intensity Objects (%)” value [6] was 14% and 18% and the “Population Membrane Permeable-Phenotype (%)” value [6] was 0% and 1%. For the same compound, the “Population Mitochondria Different-Phenotype (%)” value [6] was 65% and 67%, the “Population Mitotic Cells (%)” value [6] was 53% and 25% and the “Population Normal (%)” value [6] was 85% and 81%. For the same compound, the “Population Pyknosed Nuclei (%)” value [6] was 11% and 12%, the “Population Tubulin-Different-Phenotype (%)” value [6] was 71% and 72% and the “Total Cell Count” value [6] was 303 and 280.
